Laboratory results reported in ChEMBL document CHEMBL4334455, “Synthesis of Usnic Acid Derivatives and Evaluation of Their Antiproliferative Activity against Cancer Cells” (J Nat Prod, 2019).
Active and inactive are the calls of the source. No cut-off for these calls is given here.

Legend:
MCF7 [1] = experiment: Antiproliferative activity against human MCF7 cells assessed as reduction in cell viability after 48 hrs by MTT assay; assay type: functional, cell-based; settings: Homo sapiens, MCF7, 48 h
Method in brief: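 Cells seeded at 4 × 10³/well for 24 h runs and for PC-3, or 2 × 10³/well for MCF-7 and HeLa 48 h runs, and attached overnight. Medium replaced with compound-containing medium for 24 or 48 h. MTT (4 mg mL⁻¹) added for the final 3 h, formazan dissolved in DMSO, absorbance read at 570 nm (reference 660 nm). IC₅₀ calculated from at least three independent experiments in duplicate, mean ± SE.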

MCF7 [2] = experiment: Induction of cell cycle arrest in human MCF7 cells assessed as accumulation of cells at G0/G1 phase at 2.9 uM after 24 hrs by Propidium iodide staining based flow cytometric analysis (reference value: 47.8 +/- 0.42%); assay type: functional
MCF7 [3] = experiment: Induction of cell cycle arrest in human MCF7 cells assessed as accumulation of cells at G0/G1 phase at 8.7 uM after 24 hrs by Propidium iodide staining based flow cytometric analysis (reference value: 47.8 +/- 0.42%); assay type: functional
MCF7 [4] = experiment: Induction of cell cycle arrest in human MCF7 cells assessed as accumulation of cells at S phase at 2.9 uM after 24 hrs by Propidium iodide staining based flow cytometric analysis (reference value: 23.75 +/- 1.87%); assay type: functional
HeLa [5] = experiment: Induction of cell cycle arrest in human HeLa cells assessed as accumulation of cells at G0/G1 phase 2.9 to 8.7 uM after 24 hrs by propidium iodide staining based flow cytometric analysis (reference value: 44%); assay type: functional
HeLa [6] = experiment: Anticlonogenic activity against human HeLa cells assessed as reduction in colony formation at 2.9 to 11.6 uM incubated for 24 hrs followed by recovery period of 2 weeks by culturing cells in drug-free medium by crystal violet staining based assay; assay type: functional, cell-based
Method in brief: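 Cells (1 × 10⁶) plated, after 24 h given fresh medium with derivative at 1, 2, 3 or 4 μg mL⁻¹ for 24 h; then trypsinized, counted, 8 × 10² replated into two plates in compound-free medium. After 2 weeks fixed with 6.0% glutaraldehyde, stained with 0.5% crystal violet; colonies of ≥50 cells counted. Mean ± SE of three experiments in duplicate.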

MCF7 [7] = experiment: Induction of apoptosis in human MCF7 cells at 2.9 uM after 48 hrs by Annexin-V/7-AAD staining based flow cytometric analysis relative to control; assay type: functional
Method in brief: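 MCF-7 cells treated 48 h, stained with annexin V and 7-AAD (Muse annexin V and dead cell kit), and apoptotic and necrotic fractions counted by flow cytometry. Mean ± SE of three independent experiments; ANOVA with Bonferroni post hoc test.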

MCF7 [8] = experiment: Induction of apoptosis in human MCF7 cells assessed as increase in Bax level at 2.9 uM after 24 hrs by immunoblot analysis relative to control; assay type: functional
Method in brief: (§1)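 Proteins run on SDS-PAGE, transferred to PVDF, blocked in 5% milk/PBS, primary antibody overnight at 4 °C (cleaved PARP, Bax, Bcl-2), secondary 1 h at room temperature. Reprobed for β-actin; densitometry corrected for loading.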

MCF7 [9] = experiment: Induction of apoptosis in human MCF7 cells assessed as reduction in Bcl-2 expression at 2.9 uM after 24 hrs by immunoblot analysis relative to control; assay type: functional; method in brief: as §1
MCF7 [10] = experiment: Induction of endocytosis in human MCF7 cells at 2.9 to 8.7 uM after 24 hrs by lucifer yellow staining based fluorescence microscopic analysis; assay type: functional, cell-based
Method in brief: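 MCF-7 cells treated 24 h with 2.9 or 8.7 μM derivative, stained with 75 μM Lucifer Yellow, washed, and examined by fluorescence microscopy at 1000×.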

MCF7 [11] = experiment: Induction of vacuolization in human MCF7 cells at 8.7 uM after 24 hrs in presence of 0.5 uM actin dynamics inhibitor, cytochalasin-D by light microscopic analysis; assay type: functional, cell-based
MCF7 [12] = experiment: Induction of vacuolization in human MCF7 cells at 8.7 uM after 24 hrs in presence of 10 uM Na+/H+ exchange inhibitor, amiloride by light microscopic analysis; assay type: functional, cell-based
MCF7 [13] = experiment: Induction of vacuolization in human MCF7 cells at 8.7 uM after 24 hrs in presence of 50 uM dynamin inhibitor, dynasore by light microscopic analysis; assay type: functional, cell-based
MCF7 [14] = experiment: Antiproliferative activity against human MCF7 cells assessed as reduction in cell viability at 8.7 uM after 24 hrs in presence of 50 uM dynamin inhibitor, dynasore by MTT assay relative to control; assay type: functional, cell-based
MCF7 [15] = experiment: Induction of vacuolization in human MCF7 cells at 8.7 uM after 24 to 48 hrs in presence of early autophagy inhibitor, wortmannin by TEM analysis; assay type: functional, cell-based

## CC(=O)c1c(O)c(C)c(O)c2c1OC1=Cc3onc(C)c3C(=O)[C@]12C
MCF7 [1]
  IC50: 2500 nM
MCF7 [2]
  Activity: 70.25%
MCF7 [3]
  Activity: 75.7%
MCF7 [4]
  Activity: 11.15%
HeLa [5]
  Activity: 51 - 65%
HeLa [6]
  inhibition: Active
MCF7 [7]
  fold change (FC): 2
MCF7 [8]
  fold change (FC): 1.3
MCF7 [9]
  fold change (FC): 0.5
MCF7 [10]
  Activity: Active
MCF7 [11]
  Activity: Active
MCF7 [12]
  Activity: Active
MCF7 [13]
  Activity: inactive
MCF7 [14]
  inhibition: Active
MCF7 [15]
  Activity: Active

## CC(=O)c1c(O)c(C)c(O)c2c1OC1=Cc3onc(C)c3C(=O)C12C (racemic)
MCF7 [1]
  IC50: 2900 nM
MCF7 [2]
  Activity: 71.85%
MCF7 [3]
  Activity: 75.45%
MCF7 [4]
  Activity: 10.1%
HeLa [5]
  Activity: 51 - 65%
HeLa [6]
  inhibition: Active
MCF7 [7]
  fold change (FC): 2
MCF7 [8]
  fold change (FC): 1.02
MCF7 [9]
  fold change (FC): 0.6
MCF7 [10]
  Activity: Active
MCF7 [11]
  Activity: Active
MCF7 [12]
  Activity: Active
MCF7 [13]
  Activity: inactive
MCF7 [14]
  inhibition: Active
MCF7 [15]
  Activity: Active
